Published values collected from several papers.
Lines come from different studies, so protocols differ.
Target: Fibroblast growth factor receptor 1 (FGFR1, Homo sapiens, UniProt P11362)

COc1cnc(Nc2cccc(S(N)(=O)=O)c2)nc1N1CCN(c2ccccc2)C(=O)C1
remaining binding (binding; competition with immobilised ligand; 1 µM): 83%

O=C(c1ccc(Nc2ncc(Cl)c(-c3cc4ccccc4s3)n2)cc1)N1CCC(N2CCCC2)CC1
remaining binding (binding; competition with immobilised ligand; 1 µM): 36%

c1cnn2ncc(-c3ccnc(N4CCC45COC5)n3)c2c1
remaining binding (binding; 1 µM): 100%

O=C(NCC1CCOCC1)c1n[nH]cc1NC(=O)c1c(F)cccc1F
remaining binding (binding; competition with immobilised ligand; 1 µM): 100%

FC(F)(F)Oc1cccc(-c2cnc3ccc(-c4ccncc4)nn23)c1
remaining binding (cell-free assay; competition with immobilised ligand; 5 µM): 72%

COc1cccc(CNC(=O)c2nc3scc(COCc4ccc(C(=O)O)cc4)c3c(=O)[nH]2)c1
remaining binding (cell-free assay; competition with immobilised ligand; 1 µM): 86.5%

CN(C)c1ncc(F)c(-c2cnn3ncccc23)n1
remaining binding (binding; 1 µM): 100%

Nc1ncc2c(n1)-c1c([nH]c3ccc(C#CC4CC4)cc13)CCCC2
remaining binding (binding; competition with immobilised ligand; 1 µM): 79%

CC1=C(C#N)[C@@H](c2ccc3[nH]nc(C)c3c2)C(C#N)=C(c2ccc(Cl)cc2)N1
remaining binding (cell-free assay; competition with immobilised ligand; 1 µM): 86.6%

N[C@H]1CCN(c2nccc(-c3cnn4ncccc34)n2)C1
remaining binding (binding; 1 µM): 100%

CNC(=O)Nc1ccc2c(c1)CC[C@@]21OC(=O)N(CC(=O)N(Cc2ccc(F)cc2)[C@@H](C)C(F)(F)F)C1=O
remaining binding (cell-free assay; competition with immobilised ligand; 1 µM): 82%

O=C(NCCCN1CCOCC1)c1ccc(Nc2nccc(-c3cc4ccccc4s3)n2)cc1
remaining binding (binding; competition with immobilised ligand; 1 µM): 88%

COc1ccnn2ncc(-c3ccnc(N(C)C)n3)c12
remaining binding (binding; 1 µM): 86%

O=C1CCc2cc(Nc3cc(OC4CCOCC4)c([N+](=O)[O-])cc3Cl)ccc2N1
remaining binding (cell-free assay; competition with immobilised ligand; 1 µM): 93%

C[C@H]1CCN(c2nccc(-c3cnn4ncccc34)n2)C1
remaining binding (binding; 1 µM): 100%

O=C(O)[C@H]1[C@H](Cn2nnc3ccccc3c2=O)CC[C@@H]1C(=O)c1ccc(OCCC2CCOCC2)cc1
remaining binding (cell-free assay; competition with immobilised ligand; 1 µM): 98%

COc1ncc2cc3ccccc3nc2c1C#N
remaining binding (cell-free assay; competition with immobilised ligand; 5 µM): 73%

C[C@H](NC(=O)c1cnc2n1[C@](C)(Cc1ccc(C#N)cc1)C(=O)N2c1cc(Cl)c(F)c(Cl)c1)C(=O)NC1(c2ccccn2)CC1
remaining binding (cell-free assay; competition with immobilised ligand; 1 µM): 100%

CN(C)c1nccc(-c2cnc3ncccn23)n1
remaining binding (binding; 1 µM): 82%

Cc1cnc(Nc2ccc(C(=O)N3CCC(N4CCCC4)CC3)cc2)nc1-c1cc2ccccc2s1
remaining binding (binding; competition with immobilised ligand; 1 µM): 10%

CC1CCCN1c1nccc(-c2cnn3ncccc23)n1 (stereo not shown)
remaining binding (binding; 1 µM): 100%

CN(C)c1ncnc(-c2ccc3nc(Nc4cc(CN5CCN(C(=O)CC(F)(F)F)CC5)ccn4)[nH]c3c2)c1Cl
remaining binding (cell-free assay; competition with immobilised ligand; 1 µM): 100%
